Experimental data published in article PMC5761012 (Journal of Pharmaceutical Analysis, 2013).

How the values were obtained:
[1] = Analyte stability in human plasma and phosphate buffer; format: in vitro ADME; settings: for time stable at ambient temperature / reduction of the concentration after three freeze–thaw cycles: QC samples; for time stable at ambient temperature: human plasma and phosphate buffer, three concentration levels; for reduction of the concentration after three freeze–thaw cycles: −20 °C to room temperature; for time stable in auto-sampler conditions: processed QC samples, 15 °C
In short: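 Processed QC samples in human plasma and pH 7.4 phosphate buffer were tested at three concentration levels, three replicates each. Conditions were 6 h at ambient temperature, or three freeze (−20 °C)/thaw (room temperature) cycles followed by 24 h at 15 °C in the auto-sampler. Separately, samples were held 96 h at 4 °C. Mean UPLC–ESI-MS/MS concentrations were compared with freshly prepared QC samples.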

[2] = system: human plasma proteins; assay: Human plasma protein binding by equilibrium dialysis with UPLC-MS/MS; format: in vitro ADME; settings: for Kd at 72 h: human, human plasma (equilibrium dialysis against phosphate buffer); for maximum binding ability β: modified Scatchard equation, extract 1.2 to 60 μg/mL, human plasma, Pt 71.28 g/L
In short: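 Blank human plasma was placed in 10 kDa dialysis bags (pre-soaked in pH 7.4 phosphate buffer) and dialysed at 4 °C for 72 h against buffer containing the aqueous plant extract (1.2–60 µg/mL). Inside-bag concentration gave total drug; outside gave free drug. Analysis was by UPLC–ESI-MS/MS after methanol/formic acid protein precipitation, with matrix-specific 1/x² weighted calibration. Parameters came from a modified Scatchard fit using Pt 71.28 g/L (Lowry) and plasma water 99.25%.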

| time stable at ambient temperature [1] | reduction of the concentration after three freeze–thaw cycles [1] | time stable in auto-sampler conditions [1] | Kd at 72 h [2] | maximum binding ability β [2] | Compound |
| --- | --- | --- | --- | --- | --- |
| at least 6 h | < 10% | ≥ 24 h | 5.29 µM | 0.6420 µmol/g | C[C@@H]1O[C@@H](Oc2c(-c3ccc(O)c(O)c3)oc3cc(O)cc(O)c3c2=O)[C@H](O)[C@H](O)[C@H]1O [quercitrin] |
| at least 6 h | < 10% | ≥ 24 h | 19.7 µM | 1.650 µmol/g | O=c1cc(-c2ccc(O)cc2)oc2c([C@@H]3O[C@H](CO)[C@@H](O)[C@H](O)[C@H]3O)c(O)cc(O)c12 [vitexin] |
| at least 6 h | < 10% | ≥ 24 h | 26.6 µM | 2.685 µmol/g | O=c1cc(-c2ccc(O)c(O)c2)oc2c([C@@H]3O[C@H](CO)[C@@H](O)[C@H](O)[C@H]3O)c(O)cc(O)c12 [orientin] |
